According to ChEMBL document CHEMBL5030506 (J Med Chem, 2021):
Calls of active or inactive are those of the source. No cut-off for these calls is given here.

How the values were obtained:
[1] = target: Protein arginine N-methyltransferase 6 (Homo sapiens, UniProt Q96LA8); assay: Inhibition of PRMT6 (unknown origin)
[2] = target: N-lysine methyltransferase KMT5A (Homo sapiens) (UniProt Q9NQR1); assay: Inhibition of SETD8 (unknown origin) at 1 to 10 uM; details: dose 1-10 µM
How it was run: (§1)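 Part of a 33-methyltransferase selectivity panel covering 8 PRMTs, 21 PKMTs, 3 DNMTs and 1 RNA methyltransferase. Each compound was tested at 1 μM and at 10 μM, with n = 3.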

[3] = target: Histone-lysine N-methyltransferase, H3 lysine-36 specific (Homo sapiens) (UniProt Q96L73); assay: Inhibition of NSD1 (unknown origin) at 1 to 10 uM; details: dose 1-10 µM; how it was run: as §1
[4] = target: Protein arginine N-methyltransferase 3 (Homo sapiens) (UniProt O60678); assay: Inhibition of PRMT3 (unknown origin) at 1 to 10 uM; details: dose 1-10 µM; how it was run: as §1
[5] = target: Histone-lysine N-methyltransferase 2A (Homo sapiens) (UniProt Q03164); assay: Inhibition of MLL1 (unknown origin) at 1 to 10 uM; details: dose 1-10 µM; how it was run: as §1
[6] = target: Histone-lysine N-methyltransferase PRDM9 (Homo sapiens) (UniProt Q9NQV7); assay: Inhibition of PRDM9 (unknown origin) at 1 to 10 uM; details: dose 1-10 µM; how it was run: as §1
[7] = target: Protein arginine N-methyltransferase 1 (Homo sapiens) (UniProt Q99873); assay: Inhibition of PRMT1 (unknown origin) at 1 to 10 uM; details: dose 1-10 µM; how it was run: as §1
[8] = target: Histone-lysine N-methyltransferase, H3 lysine-79 specific (Homo sapiens) (UniProt Q8TEK3); assay: Inhibition of DOT1L (unknown origin) at 1 to 10 uM; details: dose 1-10 µM; how it was run: as §1
MCF7 = assay: Cytotoxicity against MCF7 cells at up to 10 uM measured after 3 days by CCK8 assay; format: cell-based; details: human, mcf7, 72 h, time 3 day
How it was run: (§2)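 Cells (1 × 10^4 per well) were seeded and, after 24 h, exposed for 3 days to serially diluted compound starting at 10 μM. CCK-8 (WST-8) reagent was then added for 4 h at 37 °C, and absorbance was read at 450 nm. Values are the average ± SD of three replicate experiments.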

[9] = target: Protein arginine N-methyltransferase 5 (Homo sapiens) (UniProt O14744); assay: Inhibition of PRMT5 (unknown origin) at 1 to 10 uM; details: dose 1-10 µM; how it was run: as §1
[10] = target: DNA (cytosine-5)-methyltransferase 3A (Homo sapiens) (UniProt Q9Y6K1); assay: Inhibition of DNMT3A (unknown origin) at 1 to 10 uM; details: dose 1-10 µM; how it was run: as §1
[11] = target: Protein arginine N-methyltransferase 8 (Homo sapiens) (UniProt Q9NR22); assay: Inhibition of PRMT8 (unknown origin) at 1 to 10 uM; details: dose 1-10 µM; how it was run: as §1
[12] = target: RNA 5'-monophosphate methyltransferase (Homo sapiens) (UniProt Q7Z5W3); assay: Inhibition of BCDIN3D (unknown origin) at 1 to 10 uM; details: dose 1-10 µM; how it was run: as §1
[13] = target: Protein arginine N-methyltransferase 9 (Homo sapiens) (UniProt Q6P2P2); assay: Inhibition of PRMT9 (unknown origin) at 1 to 10 uM; details: dose 1-10 µM
[14] = target: Histone-lysine N-methyltransferase SETD2 (Homo sapiens) (UniProt Q9BYW2); assay: Inhibition of SETD2 (unknown origin) at 1 to 10 uM; details: dose 1-10 µM; how it was run: as §1
HEK293T [15] = assay: Inhibition of FLAG-tagged PRMT6 V86K/D88A mutant (unknown origin) expressed in HEK293T assessed as reduction in H3R2me2a level measured after 20 hrs by SDS gel electrophoresis relative to control; format: cell-based; details: Homo sapiens
How it was run: (§3)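 HEK293T cells were grown in DMEM with 10% FBS and penicillin/streptomycin. The next day they were transfected with FLAG-PRMT6 or the V86K/D88A mutant (1 μg DNA per well). After 4 h, medium was replaced with titrated compound for 20 h. Cells were lysed in benzonase-containing buffer, SDS was added to 1%, and lysates were western blotted for H3R2me2a or H4R3me2a, total H3/H4 and FLAG, with infrared detection at 800/700 nm.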

[16] = target: Histone-lysine N-methyltransferase SMYD3 (Homo sapiens) (UniProt Q9H7B4); assay: Inhibition of SMYD3 (unknown origin) at 1 to 10 uM; details: dose 1-10 µM; how it was run: as §1
[17] = target: Histone-lysine N-methyltransferase SUV39H1 (Homo sapiens) (UniProt O43463); assay: Inhibition of SUV39H1 (unknown origin) at 1 to 10 uM; details: dose 1-10 µM; how it was run: as §1
[18] = target: Histone-lysine N-methyltransferase ASH1L (Homo sapiens) (UniProt Q9NR48); assay: Inhibition of ASH1L (unknown origin) at 1 to 10 uM; details: dose 1-10 µM; how it was run: as §1
[19] = target: DNA (cytosine-5)-methyltransferase 1 (Homo sapiens) (UniProt P26358); assay: Inhibition of DNMT1 (unknown origin) at 1 to 10 uM; details: dose 1-10 µM; how it was run: as §1
[20] = target: Histone-lysine N-methyltransferase 2C (Homo sapiens) (UniProt Q8NEZ4); assay: Inhibition of MLL3 (unknown origin) at 1 to 10 uM; details: dose 1-10 µM; how it was run: as §1
[21] = target: Histone-lysine N-methyltransferase NSD3 (Homo sapiens) (UniProt Q9BZ95); assay: Inhibition of NSD3 (unknown origin) at 1 to 10 uM; details: dose 1-10 µM; how it was run: as §1
[22] = target: Histone-lysine N-methyltransferase EHMT1 (Homo sapiens) (UniProt Q9H9B1); assay: Inhibition of GLP (unknown origin) at 1 to 10 uM; details: dose 1-10 µM; how it was run: as §1
[23] = target: Histone-lysine N-methyltransferase KMT5B (Homo sapiens) (UniProt Q4FZB7); assay: Inhibition of SUV420H1 (unknown origin) at 1 to 10 uM; details: dose 1-10 µM; how it was run: as §1
[24] = target: Histone-lysine N-methyltransferase SETDB1 (Homo sapiens) (UniProt Q15047); assay: Inhibition of SETDB1 (unknown origin) at 1 to 10 uM; details: dose 1-10 µM; how it was run: as §1
[25] = target: N-lysine methyltransferase SMYD2 (Homo sapiens) (UniProt Q9NRG4); assay: Inhibition of SMYD2 (unknown origin) at 1 to 10 uM; details: dose 1-10 µM; how it was run: as §1
[26] = target: Histone-lysine N-methyltransferase SUV39H2 (Homo sapiens) (UniProt Q9H5I1); assay: Inhibition of SUV39H2 (unknown origin) at 1 to 10 uM; details: dose 1-10 µM; how it was run: as §1
HEK293T [27] = assay: Inhibition of FLAG-tagged PRMT6 V86K/D88A mutant (unknown origin) expressed in HEK293T assessed as reduction in H4R3me2a level measured after 20 hrs by SDS gel electrophoresis relative to control; format: cell-based; details: Homo sapiens; how it was run: as §3
[28] = target: Histone-lysine N-methyltransferase EHMT2 (Homo sapiens) (UniProt Q96KQ7); assay: Inhibition of G9a (unknown origin) at 1 to 10 uM; details: dose 1-10 µM; how it was run: as §1
[29] = target: Histone-lysine N-methyltransferase SETD7 (Homo sapiens) (UniProt Q8WTS6); assay: Inhibition of SETD7 (unknown origin) at 1 to 10 uM; details: dose 1-10 µM; how it was run: as §1
[30] = target: Histone-lysine N-methyltransferase EZH2 (Homo sapiens) (UniProt Q15910); assay: Inhibition of PRC2 (unknown origin) at 1 to 10 uM; details: dose 1-10 µM; how it was run: as §1
[31] = target: Protein arginine N-methyltransferase 7 (Homo sapiens) (UniProt Q9NVM4); assay: Inhibition of PRMT7 (unknown origin) at 1 to 10 uM; details: dose 1-10 µM; how it was run: as §1
[32] = target: Histone-lysine N-methyltransferase KMT5C (Homo sapiens) (UniProt Q86Y97); assay: Inhibition of SUV420H2 (unknown origin) at 1 to 10 uM; details: dose 1-10 µM; how it was run: as §1
[33] = target: Histone-lysine N-methyltransferase NSD2 (Homo sapiens) (UniProt O96028); assay: Inhibition of NSD2 (unknown origin) at 1 to 10 uM; details: dose 1-10 µM; how it was run: as §1
[34] = target: DNA (cytosine-5)-methyltransferase 3B (Homo sapiens) (UniProt Q9UBC3); assay: Inhibition of DNMT3B (unknown origin) at 1 to 10 uM; details: dose 1-10 µM; how it was run: as §1
PNT2 = assay: Cytotoxicity against PNT2 cells at up to 10 uM measured after 3 days by CCK8 assay; format: cell-based; details: human, pnt2, 72 h, time 3 day; how it was run: as §2
[35] = target: Histone-arginine methyltransferase CARM1 (Homo sapiens) (UniProt Q86X55); assay: Inhibition of PRMT4 (unknown origin) at 1 to 10 uM; details: dose 1-10 µM; how it was run: as §1
HEK-293T [36] = assay: Cytotoxicity against HEK293T cells at up to 10 uM measured after 3 days by CCK8 assay; format: cell-based; details: human, 72 h, time 3 day; how it was run: as §2
HEK-293T [37] = assay: Cytotoxicity against HEK293T cells at 30 uM measured after 20 hrs by Western blot analysis; details: human
[38] = Inhibition of PRMT6 mutant 17 (unknown origin) using biotinylated H4(1 to 24) peptide as substrate preincubated for 20 mins in presence of [3H]SAM followed by substrate addition by scintillation proximity assay; design: species or system Homo sapiens
[39] = Inhibition of PRMT6 mutant 19 (unknown origin) using biotinylated H4(1 to 24) peptide as substrate preincubated for 20 mins in presence of [3H]SAM followed by substrate addition by scintillation proximity assay; design: species or system Homo sapiens
[40] = Inhibition of PRMT6 mutant 20 (unknown origin) using biotinylated H4(1 to 24) peptide as substrate preincubated for 20 mins in presence of [3H]SAM followed by substrate addition by scintillation proximity assay; design: species or system Homo sapiens

Sequence of Histone-lysine N-methyltransferase KMT5C (Homo sapiens) (Q86Y97 whole entry, looked up): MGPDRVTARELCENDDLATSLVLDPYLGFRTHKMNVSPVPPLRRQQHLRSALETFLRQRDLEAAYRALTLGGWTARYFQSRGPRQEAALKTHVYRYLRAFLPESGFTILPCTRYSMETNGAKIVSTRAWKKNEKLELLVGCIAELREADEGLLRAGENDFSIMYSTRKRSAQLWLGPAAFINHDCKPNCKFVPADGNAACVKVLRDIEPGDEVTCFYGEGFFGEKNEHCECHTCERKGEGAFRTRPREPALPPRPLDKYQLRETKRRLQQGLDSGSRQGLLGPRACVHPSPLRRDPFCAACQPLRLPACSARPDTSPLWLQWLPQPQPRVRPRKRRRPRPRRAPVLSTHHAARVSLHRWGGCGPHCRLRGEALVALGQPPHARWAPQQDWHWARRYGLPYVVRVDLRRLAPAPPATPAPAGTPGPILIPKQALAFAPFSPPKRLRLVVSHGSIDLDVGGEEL
Sequence of Histone-lysine N-methyltransferase SUV39H2 (Homo sapiens) (Q9H5I1 whole entry): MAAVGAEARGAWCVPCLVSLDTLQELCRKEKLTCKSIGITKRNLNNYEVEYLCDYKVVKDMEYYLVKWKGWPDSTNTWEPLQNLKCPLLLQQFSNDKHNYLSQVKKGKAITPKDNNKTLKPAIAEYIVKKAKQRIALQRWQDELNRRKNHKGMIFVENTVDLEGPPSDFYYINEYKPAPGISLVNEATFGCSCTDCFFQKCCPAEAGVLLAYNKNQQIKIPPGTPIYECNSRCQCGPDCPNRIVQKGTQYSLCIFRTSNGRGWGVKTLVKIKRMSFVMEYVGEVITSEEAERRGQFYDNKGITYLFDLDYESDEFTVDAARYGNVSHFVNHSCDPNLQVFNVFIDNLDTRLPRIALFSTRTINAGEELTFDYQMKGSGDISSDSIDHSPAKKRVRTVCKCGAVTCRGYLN
Sequence of Protein arginine N-methyltransferase 3 (Homo sapiens) (O60678 2-531 limits assumed): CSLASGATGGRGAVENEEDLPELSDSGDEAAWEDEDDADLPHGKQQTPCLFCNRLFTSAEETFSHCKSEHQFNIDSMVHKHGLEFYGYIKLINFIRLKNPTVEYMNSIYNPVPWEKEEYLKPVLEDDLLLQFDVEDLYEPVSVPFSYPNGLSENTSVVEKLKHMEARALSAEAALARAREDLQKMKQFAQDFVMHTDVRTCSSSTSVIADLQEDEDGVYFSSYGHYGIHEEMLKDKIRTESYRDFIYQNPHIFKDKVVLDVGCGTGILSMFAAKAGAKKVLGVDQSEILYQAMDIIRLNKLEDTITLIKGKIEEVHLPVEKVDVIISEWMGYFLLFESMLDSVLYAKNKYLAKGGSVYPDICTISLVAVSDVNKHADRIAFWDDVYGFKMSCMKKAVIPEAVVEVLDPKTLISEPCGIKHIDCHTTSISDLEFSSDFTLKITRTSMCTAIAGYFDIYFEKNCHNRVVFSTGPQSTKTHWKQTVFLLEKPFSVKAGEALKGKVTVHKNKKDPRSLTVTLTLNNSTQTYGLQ
Sequence of Protein arginine N-methyltransferase 7 (Homo sapiens) (Q9NVM4 whole entry): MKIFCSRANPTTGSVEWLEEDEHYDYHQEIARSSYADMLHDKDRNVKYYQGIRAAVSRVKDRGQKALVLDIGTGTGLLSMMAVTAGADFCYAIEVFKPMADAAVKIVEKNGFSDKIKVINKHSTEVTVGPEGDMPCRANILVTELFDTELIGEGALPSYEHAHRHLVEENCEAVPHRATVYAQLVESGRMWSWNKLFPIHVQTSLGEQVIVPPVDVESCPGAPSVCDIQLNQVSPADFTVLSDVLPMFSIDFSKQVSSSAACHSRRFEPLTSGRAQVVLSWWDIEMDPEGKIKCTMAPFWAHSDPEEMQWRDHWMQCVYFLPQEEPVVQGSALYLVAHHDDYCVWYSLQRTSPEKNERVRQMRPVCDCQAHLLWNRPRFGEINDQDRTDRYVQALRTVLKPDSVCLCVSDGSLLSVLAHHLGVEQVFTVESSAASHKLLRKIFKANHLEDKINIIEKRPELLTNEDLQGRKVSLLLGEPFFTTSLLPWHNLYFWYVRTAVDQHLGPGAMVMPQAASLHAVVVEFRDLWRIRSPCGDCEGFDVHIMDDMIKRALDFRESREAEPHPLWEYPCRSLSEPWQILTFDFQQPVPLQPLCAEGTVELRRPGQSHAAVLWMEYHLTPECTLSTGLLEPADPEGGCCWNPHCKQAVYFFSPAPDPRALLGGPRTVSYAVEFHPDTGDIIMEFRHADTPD
Sequence of Histone-arginine methyltransferase CARM1 (Homo sapiens) (Q86X55 whole entry): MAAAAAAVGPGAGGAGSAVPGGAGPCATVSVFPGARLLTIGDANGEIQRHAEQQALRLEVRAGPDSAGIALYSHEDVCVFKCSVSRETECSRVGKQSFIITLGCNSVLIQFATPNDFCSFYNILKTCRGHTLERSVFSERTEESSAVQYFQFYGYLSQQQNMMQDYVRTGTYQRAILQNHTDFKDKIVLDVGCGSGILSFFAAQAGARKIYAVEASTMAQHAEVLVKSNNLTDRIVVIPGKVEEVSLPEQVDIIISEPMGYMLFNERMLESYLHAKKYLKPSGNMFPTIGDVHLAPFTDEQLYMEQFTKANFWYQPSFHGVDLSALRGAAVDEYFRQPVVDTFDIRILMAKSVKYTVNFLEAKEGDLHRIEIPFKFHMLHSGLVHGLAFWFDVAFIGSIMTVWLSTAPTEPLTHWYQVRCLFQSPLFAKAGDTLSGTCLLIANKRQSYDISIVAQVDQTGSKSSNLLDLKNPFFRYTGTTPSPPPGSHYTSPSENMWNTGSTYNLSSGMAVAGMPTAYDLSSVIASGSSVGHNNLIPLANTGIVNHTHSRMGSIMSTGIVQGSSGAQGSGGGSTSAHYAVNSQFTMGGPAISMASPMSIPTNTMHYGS
Sequence of Histone-lysine N-methyltransferase EHMT1 (Homo sapiens) (Q9H9B1 whole entry): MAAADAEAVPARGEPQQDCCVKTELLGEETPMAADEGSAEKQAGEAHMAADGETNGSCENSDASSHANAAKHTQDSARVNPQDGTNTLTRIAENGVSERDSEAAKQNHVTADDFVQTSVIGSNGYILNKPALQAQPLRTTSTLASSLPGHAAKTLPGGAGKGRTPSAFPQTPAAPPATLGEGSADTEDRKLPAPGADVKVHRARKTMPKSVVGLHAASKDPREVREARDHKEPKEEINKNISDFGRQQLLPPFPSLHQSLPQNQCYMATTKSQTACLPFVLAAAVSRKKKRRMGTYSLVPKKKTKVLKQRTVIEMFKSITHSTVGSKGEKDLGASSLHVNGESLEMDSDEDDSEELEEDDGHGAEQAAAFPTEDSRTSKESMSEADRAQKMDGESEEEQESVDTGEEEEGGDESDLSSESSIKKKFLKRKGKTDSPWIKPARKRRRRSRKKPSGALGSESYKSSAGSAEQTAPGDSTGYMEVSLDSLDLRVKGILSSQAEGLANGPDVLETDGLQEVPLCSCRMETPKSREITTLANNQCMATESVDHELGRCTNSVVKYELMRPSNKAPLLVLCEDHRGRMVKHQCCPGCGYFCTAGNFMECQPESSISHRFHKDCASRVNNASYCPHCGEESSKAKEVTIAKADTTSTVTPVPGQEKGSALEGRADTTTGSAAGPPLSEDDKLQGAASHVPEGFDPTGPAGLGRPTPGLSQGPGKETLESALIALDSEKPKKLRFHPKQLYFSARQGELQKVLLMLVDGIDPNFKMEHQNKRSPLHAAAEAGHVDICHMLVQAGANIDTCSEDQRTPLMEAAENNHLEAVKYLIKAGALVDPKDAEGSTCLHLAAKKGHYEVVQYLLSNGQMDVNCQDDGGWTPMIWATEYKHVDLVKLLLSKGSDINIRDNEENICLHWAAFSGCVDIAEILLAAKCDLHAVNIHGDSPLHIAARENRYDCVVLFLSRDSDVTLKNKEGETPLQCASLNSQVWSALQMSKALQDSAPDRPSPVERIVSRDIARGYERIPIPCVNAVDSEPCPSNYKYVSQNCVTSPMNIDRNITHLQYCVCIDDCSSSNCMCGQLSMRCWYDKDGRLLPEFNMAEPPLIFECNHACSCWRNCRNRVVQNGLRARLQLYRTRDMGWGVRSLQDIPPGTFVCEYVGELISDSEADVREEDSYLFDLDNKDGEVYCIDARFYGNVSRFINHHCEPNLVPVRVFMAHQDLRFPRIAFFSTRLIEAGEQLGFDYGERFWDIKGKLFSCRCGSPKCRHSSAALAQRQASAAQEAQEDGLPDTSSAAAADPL
Sequence of Histone-lysine N-methyltransferase SUV39H1 (Homo sapiens) (O43463 whole entry): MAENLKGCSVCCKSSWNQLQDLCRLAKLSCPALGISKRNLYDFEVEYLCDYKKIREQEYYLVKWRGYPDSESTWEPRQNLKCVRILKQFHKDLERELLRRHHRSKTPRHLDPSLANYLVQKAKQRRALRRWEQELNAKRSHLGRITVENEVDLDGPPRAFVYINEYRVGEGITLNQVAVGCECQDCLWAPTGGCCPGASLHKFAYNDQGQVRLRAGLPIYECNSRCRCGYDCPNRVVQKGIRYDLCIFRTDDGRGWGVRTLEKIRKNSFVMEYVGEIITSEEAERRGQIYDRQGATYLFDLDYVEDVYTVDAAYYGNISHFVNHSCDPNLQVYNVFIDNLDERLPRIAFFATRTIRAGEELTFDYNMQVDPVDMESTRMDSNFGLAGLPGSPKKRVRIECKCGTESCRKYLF
Sequence of Protein arginine N-methyltransferase 5 (Homo sapiens) (O14744 whole entry): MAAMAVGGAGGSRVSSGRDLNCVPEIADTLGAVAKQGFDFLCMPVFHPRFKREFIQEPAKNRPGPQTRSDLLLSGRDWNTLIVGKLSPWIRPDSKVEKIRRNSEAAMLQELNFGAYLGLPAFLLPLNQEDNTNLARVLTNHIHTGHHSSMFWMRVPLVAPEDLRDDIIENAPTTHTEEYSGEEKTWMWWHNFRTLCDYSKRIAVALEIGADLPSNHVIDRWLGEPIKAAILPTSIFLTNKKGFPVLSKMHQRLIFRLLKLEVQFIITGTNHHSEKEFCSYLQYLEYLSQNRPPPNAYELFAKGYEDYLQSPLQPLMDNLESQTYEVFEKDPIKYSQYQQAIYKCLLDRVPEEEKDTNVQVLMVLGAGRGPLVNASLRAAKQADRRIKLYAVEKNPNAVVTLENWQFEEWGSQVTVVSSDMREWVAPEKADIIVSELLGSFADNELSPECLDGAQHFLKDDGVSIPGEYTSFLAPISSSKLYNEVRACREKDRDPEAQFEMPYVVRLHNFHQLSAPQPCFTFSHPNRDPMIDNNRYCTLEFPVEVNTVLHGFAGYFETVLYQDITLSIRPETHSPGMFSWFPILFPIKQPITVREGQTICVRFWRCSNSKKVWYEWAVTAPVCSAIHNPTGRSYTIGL

| Structure (SMILES) | inhibition [2] | inhibition [3] | inhibition [4] | inhibition [5] | inhibition [6] | inhibition [7] | inhibition [8] | Activity (MCF7) | inhibition [9] | inhibition [10] | inhibition [11] | inhibition [12] | inhibition [13] | inhibition [14] | inhibition [16] | inhibition [17] | inhibition [18] | inhibition [19] | inhibition [20] | inhibition [21] | further results |
| --- | --- | --- | --- | --- | --- | --- | --- | --- | --- | --- | --- | --- | --- | --- | --- | --- | --- | --- | --- | --- | --- |
| CNCCN1CCC(OCc2ccccc2)CC1 | – | – | – | – | – | – | – | – | – | – | – | – | – | – | – | – | – | – | – | – | IC50 [1]: 0.034 µM |
| Cc1cc(C)cc([C@@H]2c3cc(C)ccc3NC(=O)CN2C(=O)c2ccc(Br)s2)c1 | inactive | inactive | inactive | inactive | inactive | inactive | inactive | Non-Toxic | inactive | inactive | inactive | inactive | inactive | inactive | inactive | inactive | inactive | inactive | inactive | inactive | inhibition (HEK293T [15]): 100%; inhibition [22]: inactive; inhibition [23]: inactive; inhibition [24]: inactive; inhibition [25]: inactive; inhibition [26]: inactive; inhibition (HEK293T [27]): 100%; inhibition [28]: inactive; inhibition [29]: inactive; inhibition [30]: inactive; inhibition [31]: inactive; inhibition [32]: inactive; inhibition [33]: inactive; inhibition [34]: inactive; Activity (PNT2): Non-Toxic; inhibition [35]: inactive; Activity (HEK-293T [36]): Non-Toxic |
| Cc1cc(C)cc([C@H]2c3cc(C)ccc3NC(=O)CN2C(=O)c2ccc(Br)s2)c1 | inactive | inactive | inactive | inactive | inactive | inactive | inactive | Non-Toxic | inactive | inactive | inactive | inactive | inactive | inactive | inactive | inactive | inactive | inactive | inactive | inactive | Activity (HEK-293T [37]): Toxic; inhibition [22]: inactive; inhibition [23]: inactive; inhibition [24]: inactive; inhibition [25]: inactive; inhibition [26]: inactive; inhibition [28]: inactive; inhibition [29]: inactive; inhibition [30]: inactive; inhibition [31]: inactive; inhibition [32]: inactive; inhibition [33]: inactive; inhibition [34]: inactive; Activity (PNT2): Non-Toxic; inhibition [35]: inactive |
| Cc1ccc2c(c1)[C@@H](c1ccc(F)cc1)N(C(=O)c1ccc(Br)o1)CC(=O)N2 | – | – | – | – | – | – | – | – | – | – | – | – | – | – | – | – | – | – | – | – | IC50 [38]: 46 µM; IC50 [39]: 17 µM; IC50 [40]: 41 µM |
